Measurements published in ChEMBL document CHEMBL1138564, “Microwave-induced synthesis and anti-microbial activities of 7,10,11,12-tetrahydrobenzo[c]acridin-8(9H)-one derivatives” (2009).

Columns and labels:
Bacillus subtilis = assay: Antimicrobial activity against Bacillus subtilis NCIM 2063 at 5 ug/disk after 24 hrs by disk diffusion method; type: functional; details: NCIM 2063, 24 h, read-out: DIZ
Outline: (§1)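 Disc diffusion on Mueller–Hinton agar. 100 µl of bacterial suspension at 10⁸ CFU/ml is spread on the plate. Discs carry test compounds at two loadings, dissolved in DMSO; DMSO alone serves as negative control. Ofloxacin disc is the positive reference. Plates are incubated at 37 °C for 24 h, and the inhibition zone diameter is measured.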

Bacillus cereus = assay: Antimicrobial activity against Bacillus cereus NCIM 2155 at 5 ug/disk after 24 hrs by disk diffusion method; type: functional; details: NCIM 2155, 24 h, read-out: DIZ; outline: as §1
Aliivibrio fischeri = assay: Antimicrobial activity against Vibrio fischeri NCIM 2154 at 5 ug/disk after 24 hrs by disk diffusion method; type: functional; details: NCIM 2154, 24 h, read-out: DIZ
Outline: (§2)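 Reference disc of ofloxacin at 5 µg/disc, used to check the sensitivity of each bacterial strain. 100 µl of inoculum at 10⁸ CFU/ml was spread on Mueller–Hinton agar and incubated at 37 °C for 24 h. The read-out was inhibition zone diameter.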

Salmonella typhimurium = assay: Antimicrobial activity against Salmonella Typhimurium NCIM 2501 at 5 ug/disk after 24 hrs by disk diffusion method; type: functional, Salmonella enterica subsp. enterica serovar Typhimurium; details: Salmonella enterica, NCIM 2501, 24 h; read-out: DIZ; outline: as §2
[1] = tested on: Rhodococcus corynebacterioides; assay: Antimicrobial activity against Corynebacterium rubrum NCIM 2252 at 5 ug/disk after 24 hrs by disk diffusion method; type: functional; details: Rhodococcoides corynebacterioides, NCIM 2252, 24 h; read-out: DIZ; outline: as §1
Staphylococcus = assay: Antimicrobial activity against Staphylococcus albus NCIM 2178 at 5 ug/disk after 24 hrs by disk diffusion method; type: functional; details: NCIM 2178, 24 h, read-out: DIZ; outline: as §2
Proteus vulgaris = assay: Antimicrobial activity against Proteus vulgaris NCIM 2027 at 5 ug/disk after 24 hrs by disk diffusion method; type: functional; details: NCIM 2027, 24 h, read-out: DIZ; outline: as §1
Klebsiella aerogenes = assay: Antimicrobial activity against Klebsiella aerogenes NCIM 2239 at 5 ug/disk after 24 hrs by disk diffusion method; type: functional; details: NCIM 2239, 24 h, read-out: DIZ; outline: as §1
Pseudomonas aeruginosa = assay: Antimicrobial activity against Pseudomonas aeruginosa NCIM 2200 at 5 ug/disk after 24 hrs by disk diffusion method; type: functional; details: NCIM 2200, 24 h, read-out: DIZ; outline: as §2
Escherichia coli = assay: Antimicrobial activity against Escherichia coli NCIM 2065 at 5 ug/disk after 24 hrs by disk diffusion method; type: functional; details: NCIM 2065, 24 h, read-out: DIZ; outline: as §1

**Q.** With `CC1COc2c(N3CCN(C)CC3)c(F)cc3c(=O)c(C(=O)O)cn1c23` (stereo not given) [OFLOXACIN] as the molecule, how does the zone of inhibition at 5 µg/disc (Bacillus subtilis) read?
**A.** Its zone of inhibition at 5 µg/disc is 24 mm.

**Q.** What about the zone of inhibition at 5 µg/disc (Bacillus cereus) of the same molecule?
**A.** Its zone of inhibition at 5 µg/disc is 19 mm.

**Q.** What about the zone of inhibition at 5 µg/disc (Aliivibrio fischeri) of the same molecule?
**A.** The zone of inhibition at 5 µg/disc was 27 mm.

**Q.** What about the zone of inhibition at 5 µg/disc (Salmonella typhimurium) of the same molecule?
**A.** Its zone of inhibition at 5 µg/disc is 21 mm.

**Q.** And the zone of inhibition at 5 µg/disc [1]?
**A.** The zone of inhibition at 5 µg/disc was 25 mm.

**Q.** What about the zone of inhibition at 5 µg/disc (Staphylococcus) of the same molecule?
**A.** Its zone of inhibition at 5 µg/disc is 21 mm.

**Q.** And the zone of inhibition at 5 µg/disc (Proteus vulgaris)?
**A.** Its zone of inhibition at 5 µg/disc is 19 mm.

**Q.** And the zone of inhibition at 5 µg/disc (Klebsiella aerogenes)?
**A.** The zone of inhibition at 5 µg/disc was 24 mm.

**Q.** And the zone of inhibition at 5 µg/disc (Pseudomonas aeruginosa)?
**A.** The zone of inhibition at 5 µg/disc was 22 mm.

**Q.** What about the zone of inhibition at 5 µg/disc (Escherichia coli) of the same molecule?
**A.** Its zone of inhibition at 5 µg/disc is 23 mm.
